Measured values reported in paper PMC3962999 (The Biochemical journal, 2011).
Residue numbers refer to the chain shown, from its start.

Tests used:
[1] = biological target: T1, PBD1 (PPIP5K1) (Homo sapiens, UniProt Q6PFW1); assay: SPR equilibrium binding to immobilized lipid vesicles, PBD1; conditions: SPR, in words
T1 sequence (Q6PFW1 382-917): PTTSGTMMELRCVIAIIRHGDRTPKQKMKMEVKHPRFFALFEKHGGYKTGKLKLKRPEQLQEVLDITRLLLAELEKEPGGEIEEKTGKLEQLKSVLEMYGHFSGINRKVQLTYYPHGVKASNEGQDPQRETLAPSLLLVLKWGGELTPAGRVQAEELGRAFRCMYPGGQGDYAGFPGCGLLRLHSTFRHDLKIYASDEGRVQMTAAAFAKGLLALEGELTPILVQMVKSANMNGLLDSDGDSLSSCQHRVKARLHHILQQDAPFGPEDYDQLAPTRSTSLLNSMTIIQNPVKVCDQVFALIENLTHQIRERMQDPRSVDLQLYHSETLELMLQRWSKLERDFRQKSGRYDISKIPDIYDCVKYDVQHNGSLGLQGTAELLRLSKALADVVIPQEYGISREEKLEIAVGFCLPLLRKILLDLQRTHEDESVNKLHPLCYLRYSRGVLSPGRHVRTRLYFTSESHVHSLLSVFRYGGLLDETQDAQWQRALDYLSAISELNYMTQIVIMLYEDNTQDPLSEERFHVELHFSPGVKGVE
Outline: (§1)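 Large unilamellar vesicles (PtdCho/PtdE/test phosphoinositide 77:20:3) were captured on an L1 chip to 5000 RU. Signals were corrected against phosphoinositide-free vesicles. Kd came from nonlinear fitting of Req = Rmax/(1+Kd/C). Concentrations were: GRP-1 PH domain 2.5–125 nM; PBD1 on PtdIns(3,4,5)P₃ 5–150 nM; bisphosphate vesicles 75–1900 nM.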

[2] = biological target: T2, PBD1R417A (Homo sapiens, UniProt Q6PFW1, R417A); assay: SPR equilibrium binding, PBD1 R417A mutant; conditions: results not shown
T2 sequence (Q6PFW1 382-917 R417A): T1 sequence (Q6PFW1 382-917) with R36A

[3] = biological target: T3, PBD2 (PPIP5K2) (Homo sapiens, UniProt O43314); assay: SPR equilibrium binding to immobilized lipid vesicles, PBD2; conditions: SPR, in words
T3 sequence (O43314 371-901 isoform O43314-2): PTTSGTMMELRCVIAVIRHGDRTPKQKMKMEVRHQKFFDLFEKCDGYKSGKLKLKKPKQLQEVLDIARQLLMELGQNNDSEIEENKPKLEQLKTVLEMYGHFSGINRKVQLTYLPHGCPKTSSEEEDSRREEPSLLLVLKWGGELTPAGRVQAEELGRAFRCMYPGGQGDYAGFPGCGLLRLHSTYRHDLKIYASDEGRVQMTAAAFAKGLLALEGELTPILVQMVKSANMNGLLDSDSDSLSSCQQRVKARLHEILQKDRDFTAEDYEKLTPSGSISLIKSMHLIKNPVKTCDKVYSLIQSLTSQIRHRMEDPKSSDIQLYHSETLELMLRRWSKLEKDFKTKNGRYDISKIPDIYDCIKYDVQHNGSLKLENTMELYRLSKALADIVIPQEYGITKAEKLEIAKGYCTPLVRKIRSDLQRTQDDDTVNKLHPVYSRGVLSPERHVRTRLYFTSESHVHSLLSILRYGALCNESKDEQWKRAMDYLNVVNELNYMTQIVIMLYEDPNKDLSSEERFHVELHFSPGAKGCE
Outline: as §1

PtdIns(4,5)P2
binding to PBD1 [1]: significantly weaker ligands | binding to PBD1 R417A [2]: eliminated all detectable binding | binding to PBD2 [3]: relatively weakly
